Data taken from ChEMBL document CHEMBL1122723, “Potential antitumor agents: synthesis and biological properties of aliphatic amino acid 9-hydroxyellipticinium derivatives” (1984).

Columns and labels:
Nucleic Acid = assay: Apparent binding constant (Kapp) for calf thymus DNA was measured by competition with ethidium bromide; format: nucleic-acid assay; conditions: Bos taurus
Procedure, shortened: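 Calf thymus DNA binding measured by ethidium bromide competition in 0.2 M Tris-HCl buffer, pH 7.40. Apparent binding constants were derived from Scatchard plots.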

Escherichia coli = assay: Compound was evaluated for the effective dose, as compared to controls against Escherichia coli BL 101; format: functional; conditions: read-out: ED50 (the source's name)
Procedure, shortened: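 Bacteriostatic test on E. coli BL 101, a quaternary-ammonium-sensitive strain, and on Salmonella typhimurium TA 98. Inocula from master plates were grown overnight at 37 °C and diluted 1000-fold in the same medium. Cultures were shaken at 37 °C, with drugs added after 2 h of growth at graded concentrations. Growth was followed by turbidity at 650 nm. ED50 is the dose halving growth rate versus controls, from a regression of % inhibition on log dose.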

L1210 = assay: Dose that reduces the L1210 leukemia cell growth in vitro by 50% after 48 hr as compared to controls; format: functional; conditions: Mus musculus, L1210, 48 h; read-out: ID50 (the source's name)
Procedure, shortened: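 L1210 leukemia cells were grown in vitro with graded drug doses for 48 h. ID50 is the dose that reduces cell growth by 50% versus controls, read from a regression line of % growth inhibition against log dose. 50% inhibition corresponds to a twofold increase in generation time.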

Mus musculus [1] = assay: Percent Increase in life span (ILS) over controls (10e5 L1210 leukemia cells) at LD0/2 by ip administration of the drug into mouse (single injection 2 hr after cell grafting); format: functional
Procedure, shortened: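 DBA/2 mice were inoculated with 10⁵ L1210 cells and then given one intraperitoneal dose at LD0/2, the LD0 being the highest nonlethal single ip dose. Life span was compared with untreated controls as ILS = (T − C)/C × 100. ILS > 25% was counted as a significant antitumor effect.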

Mus musculus [2] = assay: Compound tested in vivo for highest […] administered intraperitoneally that reduces the L1210 leukemia cell growth; format: functional
Procedure, shortened: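 Highest nonlethal dose (LD0) found for each compound after one intraperitoneal injection into DBA/2 mice.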

Salmonella typhimurium = assay: Compound was evaluated for the effective dose, as compared to controls against Salmonella typhimurium TA98; conditions: read-out: ED50 (the source's name)

| SMILES | K app (Nucleic Acid) [M⁻¹] | EC50 (Escherichia coli) [nM] | IC50 (L1210) [nM] | ILS (Mus musculus [1]) | LD0 (Mus musculus [2]) [mg/kg] | EC50 (Salmonella typhimurium) [µM] |
| --- | --- | --- | --- | --- | --- | --- |
| Cc1c2cc[n+](C)cc2c(C)c2c1[nH]c1ccc(O)c(/N=C(/C(=O)O)C(C)C)c12 | 210000 | 180 | 310 | 31.5 | 15 | 1.65 |
| Cc1c2cc[n+](C)cc2c(C)c2c1[nH]c1ccc(O)cc12 [ELLIPTINIUM] | 1.3e+06 | 3550 | 50 | 53 | 5 |  |
| Cc1c2cc[n+](C)cc2c(C)c2c1[nH]c1ccccc12 | 230000 |  |  | 22 | 12.5 |  |
| C/C(=N\c1c(O)ccc2[nH]c3c(C)c4cc[n+](C)cc4c(C)c3c12)C(=O)O | 470000 | 1950 | 200 | 23 | 20 | 50.3 |
| Cc1c2cc[n+](C)cc2c(C)c2c1[nH]c1ccc(O)c(/N=C(\CC(C)C)C(=O)O)c12 | 260000 | 760 | 280 | 35 | 10 | 2.35 |
| Cc1c2cc[n+](C)cc2c(C)c2c1[nH]c1ccc(O)c(/N=C/C(=O)O)c12 | 80000 | 3150 | 540 | 0 | 20 | 100 |
